How the values were obtained:
[1] = test system: MT4; test: Inhibitory activity against HIV-1 in MT-4 cell culture.; assay type: functional, cell-based; details: Homo sapiens
Summary of the method: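 MT-4 cells at about 200000-300000 cells/mL infected with HIV-1 (IIIB) and incubated with serial compound dilutions for 5 days at 37 °C. Viable cells were counted by trypan blue exclusion.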

[2] = test system: CCRF-CEM; test: Inhibitory activity against HIV-1 in CEM cell culture.; assay type: functional, cell-based; details: Homo sapiens
Summary of the method: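 CEM cells at about 200000-300000 cells/mL infected with HIV-1 (IIIB), then added to serial dilutions of compound. After 4 days at 37 °C, syncytium formation was scored by microscopy.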

[3] = test system: MT4; test: Inhibitory activity against HIV-2 in MT-4 cell culture.; assay type: functional, cell-based; details: Homo sapiens
[4] = test system: CCRF-CEM; test: Inhibitory activity against HIV-2 in CEM cell culture.; assay type: functional, cell-based; details: Homo sapiens
[5] = target: Human immunodeficiency virus type 1 reverse transcriptase (Human immunodeficiency virus 1, UniProt Q72547); test: Inhibitory activity against wild-type HIV-1 reverse transcriptase
[6] = target: Human immunodeficiency virus type 1 reverse transcriptase (Human immunodeficiency virus 1, UniProt Q72547, R172A); test: Inhibitory activity against R172A mutant reverse transcriptase
[7] = target: Human immunodeficiency virus type 1 reverse transcriptase (Human immunodeficiency virus 1, UniProt Q72547, E138K); test: Inhibitory activity against E138K mutant reverse transcriptase

| SMILES | EC50 [2] [nM] | EC50 [4] [µM] | EC50 [1] [nM] | EC50 [3] [µM] | IC50 [5] [µM] | IC50 [6] [nM] | IC50 [7] [nM] |
| --- | --- | --- | --- | --- | --- | --- | --- |
| CC1=CNC(=O)N([C@@H]2O[C@H](CO[Si](C)(C)C(C)(C)C)[C@@]3(OS(=O)(=O)C=C3N)[C@H]2O[Si](C)(C)C(C)(C)C)C1 | 120 | > 10 | 230 | > 10 |  |  |  |
| CC(C)=CCOc1cc(NC(=S)c2ccoc2C)ccc1Cl [UC 781] |  |  |  |  | 0.0238 | 20.8 | 226 |
| Cc1cn([C@@H]2O[C@H](CO[Si](C)(C)C(C)(C)C)C3(OS(=O)(=O)C=C3N)[C@H]2O[Si](C)(C)C(C)(C)C)c(=O)[nH]c1=O (stereo partly drawn) |  | > 20 |  | > 20 | 6.1 | 627 | > 848000 |
| Cc1cn([C@@H]2O[C@H](CO[Si](C)(C)C(C)(C)C)[C@@]3(OS(=O)(=O)C=C3N)[C@H]2O[Si](C)(C)C(C)(C)C)c(=O)n(C)c1=O | 60 | > 200 | 50 | > 200 |  |  |  |

Second part, led by results:

| EC50 [2] [nM] | EC50 [4] [µM] | SMILES | EC50 [1] [nM] | EC50 [3] [µM] | IC50 [5] [µM] | IC50 [6] [nM] | IC50 [7] [nM] |
| --- | --- | --- | --- | --- | --- | --- | --- |
| 170 | > 2 | Cc1cn([C@@H]2O[C@H](CO[Si](C)(C)C(C)(C)C)[C@@]3(OS(=O)(=O)C=C3N)[C@H]2O[Si](C)(C)C(C)(C)C)c(=O)[nH]c1=S | 170 | > 10 |  |  |  |
| 100 | > 2 | CC1=CN([C@@H]2O[C@H](CO[Si](C)(C)C(C)(C)C)[C@@]3(OS(=O)(=O)C=C3N)[C@H]2O[Si](C)(C)C(C)(C)C)C(=O)NC1 | 200 | > 10 |  |  |  |
| 10 | > 2 | Cc1cn([C@@H]2O[C@H](CO[Si](C)(C)C(C)(C)C)[C@@]3(OS(=O)(=O)C=C3N)[C@H]2O[Si](C)(C)C(C)(C)C)c(=O)n(CCCO)c1=O | 30 | > 2 |  |  |  |

Reference: ChEMBL document CHEMBL1134768, “Identification of a putative binding site for [2',5'-bis-O-(tert-butyldimethylsilyl)-beta-D-ribofuranosyl]-3'-spiro-5''-(4''-amino-1'',2''-oxathiole-2'',2''-dioxide)thymine (TSAO) derivatives at the p51-p66 interface of HIV-1 reverse transcriptase” (J Med Chem, 2001)
